Test results as given in article PMC3759693 (Genes & Development, 2013).
Each block holds one molecule with its values, some of them ahead of it.

Experiments:
[1] = test system: PARG-dependent PAR hydrolysis; experiment: PAR at DNA damage sites after laser microirradiation; format: cell-based; conditions: 10 μM GLTN; Supplemental Fig. 7C
[2] = test system: recruitment of NBS1 R28A mutant to DNA damage sites; experiment: Laser microirradiation, relocation of NBS1 R28A-GFP in MEFs; format: cell-based, mouse; conditions: wild-type MEFs
Summary of the method: (§1)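 U2OS cells or MEFs (wild-type or knockout) on glass-bottomed dishes expressed GFP-fused proteins or mutants. Microirradiation used an equal laser pulse energy and exposure time for every cell, with live imaging. Where used, 100 nM olaparib, 10 μM GLTN or 10 μM wortmannin was added 1 h before irradiation. GFP intensity at the laser line was quantified; normalized curves from 50 cells over three experiments were averaged, ± SD.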

[3] = test system: in vivo interaction between PAR and PNKP, APTX, Ligase4, XRCC1, NBS1; experiment: Co-IP of PAR with FHA/BRCT domain-containing proteins after IR; format: cell-based; conditions: olaparib pretreatment
Summary of the method: (§2)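 U2OS cells were given 137Cs IR (10 Gy or indicated doses) and lysed at indicated times. Where used, 100 nM olaparib was added 1 h […]. Lysis on ice in NETN-100 (20 mM Tris-HCl pH 8.0, 100 mM NaCl, 1 mM EDTA, 0.5% NP-40). Soluble fractions were immunoprecipitated and western blotted with the indicated antibodies (e.g., anti-PAR, pATM, pCHK2, pSQpTQ). Triplicates.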

G2/M checkpoint = experiment: G2/M checkpoints assay, phospho-histone H3 flow cytometry; format: cell-based; conditions: olaparib treatment
Summary of the method: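 Stable cells expressing siRNA-resistant Flag-tagged wild-type NBS1 were pretreated with or without olaparib, then given 0 or 2 Gy IR with 1 h recovery. Cells fixed in 70% ethanol and stained with rabbit anti-phospho-histone H3 (Ser10) plus FITC anti-rabbit secondary. RNase A treatment and propidium iodide staining followed. pH3-positive fraction measured by flow cytometry.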

[4] = test system: recruitment of PNKP to DNA damage sites; experiment: Laser microirradiation, relocation of PNKP; format: cell-based
Summary of the method: as §1

[5] = test system: recruitment of DNA Ligase4 to DNA damage sites; experiment: Laser microirradiation, relocation of Ligase4; format: cell-based; conditions: olaparib treatment; Supplemental Fig. 10B
Summary of the method: as §1

[6] = test system: recruitment of XRCC1 to DNA damage sites; experiment: Laser microirradiation, relocation of XRCC1; format: cell-based; conditions: olaparib treatment; Supplemental Fig. 10C
Summary of the method: as §1

[7] = test system: wild-type or H2AX−/− MEFs; experiment: Colony formation assay after IR; format: cell-based, mouse; conditions: 100 nM olaparib, low dose of IR
Summary of the method: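 500 wild-type or H2AX−/− MEFs seeded per well, then given graded 137Cs IR doses with or without 100 nM olaparib present in the medium throughout culture. After 7 d, cells fixed and crystal violet-stained; colonies of >50 cells counted. Triplicates, mean ± SD, Student's t-test.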

[8] = test system: recruitment of NBS1 to DNA damage sites; experiment: Laser microirradiation, relocation of NBS1-GFP in MEFs; format: cell-based, mouse; conditions: 100 nM olaparib 1 h before laser microirradiation
Summary of the method: as §1

early activation of ATM = experiment: Western blot of pATM; format: cell-based; conditions: after IR, cells pretreated with olaparib
Summary of the method: as §2

[9] = test system: early DNA damage repair in U2OS cells; experiment: Neutral comet assay; format: cell-based; conditions: 4 Gy IR, olaparib treatment
[10] = test system: early phosphorylation of 53BP1; experiment: IP/Western blot of 53BP1 phosphorylation after IR; format: cell-based; conditions: cells pretreated with olaparib, then irradiated
Summary of the method: as §2

[11] = test system: recruitment of NBS1 to DNA damage sites; experiment: Laser microirradiation, relocation of NBS1-GFP in U2OS cells; format: cell-based; conditions: 10 μM wortmannin 1 h before laser microirradiation
Summary of the method: as §1

BRCT domain of BRCA1 = BRCT domain of BRCA1 (Homo sapiens, UniProt P38398); experiment: Affinity of BRCA1 BRCT domain with PAR; format: binding
BRCT domain of BRCA1, sequence (P38398 1646-1859 limits assumed): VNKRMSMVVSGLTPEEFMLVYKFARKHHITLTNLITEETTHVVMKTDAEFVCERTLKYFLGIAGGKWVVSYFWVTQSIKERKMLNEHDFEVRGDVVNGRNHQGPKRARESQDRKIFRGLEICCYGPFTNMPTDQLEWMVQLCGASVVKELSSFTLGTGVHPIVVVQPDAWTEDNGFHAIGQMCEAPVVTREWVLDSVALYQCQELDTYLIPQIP
Summary of the method: (§3)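 Recombinant domains expressed in E. coli, or by baculovirus for NBS1 FHA+BRCT (C-terminal GST), and purified. ITC at 16°C: protein at 20∼60 μM final in 10 mM Na2HPO4 (pH 7.5), 100 mM NaCl. Syringe ligand (PAR, ADP-ribose or iso-ADP-ribose) at 150∼750 μM final in the same buffer, with PAR counted as ADP-ribose units. 0.4 μL preinjection, then 19 × 2 μL injections at 120 sec, 1000 rpm. Isotherms integrated and fitted.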

FHA domain of CHK2 = FHA domain of CHK2 (Homo sapiens, UniProt O96017); experiment: Interaction with CHK2 FHA domain; format: binding; conditions: Supplemental Fig. 3
FHA domain of CHK2, sequence (O96017 113-175 limits assumed): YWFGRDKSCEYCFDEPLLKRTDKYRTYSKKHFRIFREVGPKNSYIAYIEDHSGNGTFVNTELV
Summary of the method: as §3

BRCT domain of MDC1 = molecular target: T1, BRCT domain of MDC1 (Homo sapiens, UniProt Q14676); experiment: Affinity of MDC1 BRCT domain with PAR; format: binding
T1 sequence (Q14676 1891-2089 limits assumed): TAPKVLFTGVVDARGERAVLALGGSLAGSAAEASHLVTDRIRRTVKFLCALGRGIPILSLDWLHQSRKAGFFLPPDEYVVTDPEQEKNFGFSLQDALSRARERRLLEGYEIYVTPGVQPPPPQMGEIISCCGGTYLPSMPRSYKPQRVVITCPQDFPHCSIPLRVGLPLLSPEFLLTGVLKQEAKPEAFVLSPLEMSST
Summary of the method: as §3

[12] = molecular target: XRCC1 (amino acids 379–400) peptide (Homo sapiens, UniProt P18887); experiment: Dot blot, pull-down or ITC with XRCC1 peptide; format: binding; conditions: pull-down, or ITC assay, data not shown
XRCC1 (amino acids 379–400) peptide, sequence (P18887 379-400 limits assumed): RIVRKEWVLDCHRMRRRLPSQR

FHA domain of RNF8 = molecular target: T2, FHA domain of RNF8 (Homo sapiens, UniProt O76064); experiment: Interaction with RNF8 FHA domain; format: binding; conditions: Supplemental Fig. 3
T2 sequence (O76064 38-92 limits assumed): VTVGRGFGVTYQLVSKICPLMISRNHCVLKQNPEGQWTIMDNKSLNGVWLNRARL
Summary of the method: as §3

Molecule: O=C(OC[C@H]1O[C@@H](OC(=O)c2cc(O)c(O)c(OC(=O)c3cc(O)c(O)c(O)c3)c2)[C@H](OC(=O)c2cc(O)c(O)c(OC(=O)c3cc(O)c(O)c(O)c3)c2)[C@@H](OC(=O)c2cc(O)c(O)c(OC(=O)c3cc(O)c(O)c(O)c3)c2)[C@@H]1OC(=O)c1cc(O)c(O)c(OC(=O)c2cc(O)c(O)c(O)c2)c1)c1cc(O)c(O)c(OC(=O)c2cc(O)c(O)c(O)c2)c1 [GLTN, gallotannin]
half-life of PAR at DNA damage sites [1]: significantly prolonged | retention of NBS1 R28A mutant at DNA damage sites ([2]; GLTN treatment): stabilized NBS1 at DNA damage sites

Molecule: O=C(c1cc(Cc2n[nH]c(=O)c3ccccc23)ccc1F)N1CCN(C(=O)C2CC2)CC1 [olaparib]
in vivo interaction of FHA/BRCT domain-containing proteins with PAR [3]: no longer interacted with PAR in vivo | arrest at the G2/M boundary after IR (G2/M checkpoint): could not be fully arrested at the G2/M boundary | early recruitment of PNKP to DNA damage sites ([4]; olaparib treatment, Supplemental Fig. 9A): impaired the early recruitment | early recruitment of DNA Ligase4 to DNA damage sites [5]: impaired the early recruitment | fast recruitment of XRCC1 to DNA damage sites [6]: abolished fast recruitment | sensitivity to IR-induced DNA damage (colony formation) ([7]; H2AX−/− MEFs): hypersensitive | sensitivity to IR-induced DNA damage (colony formation) ([7]; wild-type MEFs): could still be resistant | recruitment of NBS1 R28A mutant to DNA damage sites ([2]; olaparib treatment): abolished the recruitment of NBS1 | recruitment of NBS1 to DNA damage sites ([8]; H2AX−/− cells): abolished both the fast recruitment and slow accumulation of NBS1 | relocation of NBS1 to DNA damage sites ([8]; MDC1−/− cells): abolished the relocation of NBS1 | recruitment of NBS1 to DNA damage sites ([8]; wild-type MEFs): abolished the early recruitment of NBS1 | early activation of ATM (early activation of ATM): impaired | DNA damage repair (comet assay tail moment) [9]: significantly impaired | early phosphorylation of 53BP1 [10]: clearly suppressed

Molecule: COC[C@H]1OC(=O)c2coc3c2[C@@]1(C)C1=C(C3=O)[C@@H]2CCC(=O)[C@@]2(C)C[C@H]1OC(C)=O [wortmannin]
recruitment of NBS1 to DNA damage sites [11]: could still be recruited | retention of PNKP at DNA damage sites ([4]; wortmannin treatment, Supplemental Fig. 9D): significantly impaired

affinity with PAR (BRCT domain of BRCA1): do not have the affinity | interaction with the FHA domain (FHA domain of CHK2): failed to interact | affinity with PAR (BRCT domain of MDC1): do not have the affinity | binding between the peptide and PAR [12]: did not detect any binding | interaction with the FHA domain (FHA domain of RNF8): failed to interact
Molecule: poly(ADP-ribose) [PAR]
